Activity calls are given as the source filed them. The rule behind the calls is not given here.
What was measured:
[1] = system: Human immunodeficiency virus 1; test: Antiviral activity against X4-tropic HIV1 NL4.3 infected in human MT4 cells assessed as protection from virus-induced cytopathogenicity; type: functional, organism-based; conditions: Human immunodeficiency virus 1, NL4.3, MT4
Outline: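 MT-4 cells infected with X4 HIV-1 strain NL4-3; readout is protection from virus-induced cytopathogenicity. EC50 = concentration giving 50% protection, mean of at least three independent experiments.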

[2] = Cytotoxicity against human MT4 cells assessed as reduction of cell viability; type: cell-based
[3] = biological target: C-X-C chemokine receptor type 4 (Homo sapiens) (UniProt P61073); test: Displacement of [125I]-CXCL12 from CXCR4 expressed in human Jurkat cells at 10 uM relative to T140; type: cell-based
Chain of C-X-C chemokine receptor type 4 (Homo sapiens) (P61073 whole entry): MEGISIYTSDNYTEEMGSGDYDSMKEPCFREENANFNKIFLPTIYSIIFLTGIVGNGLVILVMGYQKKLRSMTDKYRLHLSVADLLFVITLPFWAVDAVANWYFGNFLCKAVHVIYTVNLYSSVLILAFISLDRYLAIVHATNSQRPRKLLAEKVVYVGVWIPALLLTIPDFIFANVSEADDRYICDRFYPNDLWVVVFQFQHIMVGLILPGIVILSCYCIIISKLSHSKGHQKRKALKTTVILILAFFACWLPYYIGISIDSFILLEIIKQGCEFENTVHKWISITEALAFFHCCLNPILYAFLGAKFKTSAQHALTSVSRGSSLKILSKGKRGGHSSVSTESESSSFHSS
Outline: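 Competition for [125I]-CXCL12 binding to Jurkat cells, test compounds at 10 µM. Percent inhibition expressed relative to that given by the reference peptide T140, set at 100%.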

[4] = system: Human immunodeficiency virus 1; test: Antiviral activity against R5-tropic HIV1 NL(AD8) infected in human PM1 cells expressing CCR5 assessed as protection from virus-induced cytopathogenicity at < 100 uM; type: functional, organism-based
[5] = system: Human immunodeficiency virus 1; test: Antiviral activity against R5-tropic HIV1 NL(AD8) infected in human PM1 cells expressing CCR5 assessed as protection from virus-induced cytopathogenicity; type: functional, organism-based; conditions: Human immunodeficiency virus 1, NL(AD8)

| SMILES | EC50 [1] [µM] | inhibition [3] [%] | EC50 [5] [µM] | CC50 [2] [µM] | Activity [4] |
| --- | --- | --- | --- | --- | --- |
| C[C@H](NC(=O)[C@H](CCCNC(=N)N)NC(=O)c1ccc(CN(Cc2ccccn2)C(=O)c2ccc(F)cc2)cc1)c1cccc2ccccc12 | > 20 | 36 | – | 37 | – |
| C[C@H](NC(=O)[C@H](CCCNC(=N)N)NC(=O)c1ccc(CN(CCc2ccccn2)C(=O)c2ccc(F)cc2)cc1)c1cccc2ccccc12 | > 20 | 0 | – | 43 | – |
| C[C@H](NC(=O)[C@H](CCCNC(=N)N)NC(=O)c1ccc(CN(Cc2ccncc2)Cc2ccc(F)cc2)cc1)c1cccc2ccccc12 | 8 | 16 | – | 44 | inactive |
| C[C@@H](NC(=O)[C@H](CCCNC(=N)N)NC(=O)c1ccc(CNC(=O)c2ccc(C(F)(F)F)cc2)cc1)c1cccc2ccccc12 | 7.4 | – | – | 66 | – |
| C[C@@H](NC(=O)[C@H](CCCNC(=N)N)NC(=O)c1ccc(CN(Cc2ccncc2)Cc2ccc(F)cc2)cc1)c1cccc2ccccc12 | > 20 | 12 | – | 39 | – |
| C[C@@H](NC(=O)[C@H](CCCNC(=N)N)NC(=O)c1ccc(CN(CCc2ccccn2)Cc2ccc(F)cc2)cc1)c1cccc2ccccc12 | > 4 | 4 | – | 23 | – |
| C[C@@H](NC(=O)[C@H](CCCNC(=N)N)NC(=O)c1ccc(CN(Cc2ccccn2)C(=O)c2ccc(F)cc2)cc1)c1cccc2ccccc12 | > 20 | 3 | – | 38 | – |
| N=C(N)NCCC[C@@H]1NC(=O)[C@H](CCCNC(=N)N)NC(=O)[C@@H](Cc2ccc(O)cc2)NC(=O)CNC(=O)[C@H](Cc2ccc3ccccc3c2)NC1=O | – | 100 | – | > 10 | – |
| COC[C@@H](c1ccc(C(F)(F)F)cc1)N1CCN(C2(C)CCN(C(=O)c3c(C)ncnc3C)CC2)C[C@@H]1C [VICRIVIROC] | – | – | 0.055 | – | – |
| C[C@@H](NC(=O)[C@H](CCCNC(=N)N)NC(=O)c1ccc(CN(Cc2ccc(F)cc2)Cc2ccccn2)cc1)c1cccc2ccccc12 | > 20 | 0 | – | 35 | – |
| C[C@@H](NC(=O)[C@H](CCCNC(=N)N)NC(=O)c1ccc(CN(Cc2ccncc2)C(=O)c2ccc(F)cc2)cc1)c1cccc2ccccc12 | > 20 | 6 | – | 45 | – |
| Cc1cn([C@H]2C[C@H](N=[N+]=[N-])[C@@H](CO)O2)c(=O)[nH]c1=O [ZIDOVUDINE] | 0.058 | – | – | 100 | – |
| C[C@@H](NC(=O)[C@H](CCCNC(=N)N)NC(=O)c1ccc(CN(CCc2ccc(F)cc2)Cc2ccccn2)cc1)c1cccc2ccccc12 | – | 15 | – | – | – |
| C[C@H](NC(=O)[C@H](CCCNC(=N)N)NC(=O)c1ccc(CN(CCc2ccccn2)Cc2ccc(F)cc2)cc1)c1cccc2ccccc12 | > 20 | 25 | – | 24 | – |
| C[C@H](NC(=O)[C@H](CCCNC(=N)N)NC(=O)c1ccc(CN(Cc2ccc(F)cc2)Cc2ccccn2)cc1)c1cccc2ccccc12 | > 4 | 30 | – | 11 | – |
| C[C@H](NC(=O)[C@H](CCCNC(=N)N)NC(=O)c1ccc(CNCc2ccccn2)cc1)c1cccc2ccccc12 | 0.33 | 100 | – | 80 | – |
| C[C@@H](NC(=O)[C@H](CCCNC(=N)N)NC(=O)c1ccc(CN(Cc2cccnc2)C(=O)c2ccc(F)cc2)cc1)c1cccc2ccccc12 | > 20 | 11 | – | 45 | – |
| C[C@H](NC(=O)[C@H](CCCNC(=N)N)NC(=O)c1ccc(CN(CCc2ccncc2)C(=O)c2ccc(F)cc2)cc1)c1cccc2ccccc12 | > 20 | 25 | – | 47 | – |
| C[C@H](NC(=O)[C@H](CCCNC(=N)N)NC(=O)c1ccc(CN(Cc2cccnc2)C(=O)c2ccc(F)cc2)cc1)c1cccc2ccccc12 | > 20 | 14 | – | 57 | – |
| C[C@H](NC(=O)[C@H](CCCNC(=N)N)NC(=O)c1ccc(CN(CCc2ccc(F)cc2)Cc2ccccn2)cc1)c1cccc2ccccc12 | > 4 | 16 | – | 9.9 | – |
| C[C@H](NC(=O)[C@H](CCCNC(=N)N)NC(=O)c1ccc(CN(Cc2ccncc2)C(=O)c2ccc(F)cc2)cc1)c1cccc2ccccc12 | > 20 | 13 | – | 51 | – |
| C[C@@H](NC(=O)[C@H](CCCNC(=N)N)NC(=O)c1ccc(CN(CCc2ccncc2)C(=O)c2ccc(F)cc2)cc1)c1cccc2ccccc12 | – | 12 | – | – | – |
| C[C@@H](NC(=O)[C@H](CCCNC(=N)N)NC(=O)c1ccc(CN(CCc2ccccn2)C(=O)c2ccc(F)cc2)cc1)c1cccc2ccccc12 | > 20 | 6 | – | 41 | – |

The next lines start with results.

| EC50 [1] [µM] | inhibition [3] [%] | EC50 [5] [µM] | SMILES | CC50 [2] [µM] | Activity [4] |
| --- | --- | --- | --- | --- | --- |
| – | 16 | – | C[C@@H](NC(=O)[C@H](CCCNC(=N)N)NC(=O)c1ccc(CN(CCc2ccncc2)Cc2ccc(F)cc2)cc1)c1cccc2ccccc12 | – | – |
| > 4 | 23 | – | C[C@H](NC(=O)[C@H](CCCNC(=N)N)NC(=O)c1ccc(CN(CCc2ccc(F)cc2)CCc2ccccn2)cc1)c1cccc2ccccc12 | 13 | – |
| – | 0 | – | C[C@@H](NC(=O)[C@H](CCCNC(=N)N)NC(=O)c1ccc(CN(CCc2ccncc2)CCc2ccc(F)cc2)cc1)c1cccc2ccccc12 | – | – |
| – | 51 | – | C[C@H](NC(=O)[C@H](CCCNC(=N)N)NC(=O)c1ccc(CN(CCc2ccncc2)CCc2ccc(F)cc2)cc1)c1cccc2ccccc12 | – | – |
| – | 44 | – | C[C@@H](NC(=O)[C@H](CCCNC(=N)N)NC(=O)c1ccc(CN(CCc2ccc(F)cc2)Cc2ccncc2)cc1)c1cccc2ccccc12 | – | – |
| – | 35 | – | C[C@H](NC(=O)[C@H](CCCNC(=N)N)NC(=O)c1ccc(CN(CCc2ccc(F)cc2)CCc2cccnc2)cc1)c1cccc2ccccc12 | – | – |
| – | 22 | – | C[C@@H](NC(=O)[C@H](CCCNC(=N)N)NC(=O)c1ccc(CN(CCc2cccnc2)C(=O)c2ccc(F)cc2)cc1)c1cccc2ccccc12 | – | – |
| 11 | 79 | – | C[C@@H](NC(=O)[C@H](CCCNC(=N)N)NC(=O)c1ccc(CN(CCc2ccc(F)cc2)Cc2cccnc2)cc1)c1cccc2ccccc12 | 47 | inactive |
| – | 24 | – | C[C@@H](NC(=O)[C@H](CCCNC(=N)N)NC(=O)c1ccc(CN(CCc2cccnc2)Cc2ccc(F)cc2)cc1)c1cccc2ccccc12 | – | – |
| – | 36 | – | C[C@H](NC(=O)[C@H](CCCNC(=N)N)NC(=O)c1ccc(CN(CCc2ccc(F)cc2)Cc2cccnc2)cc1)c1cccc2ccccc12 | – | – |
| > 20 | 13 | – | C[C@@H](NC(=O)[C@H](CCCNC(=N)N)NC(=O)c1ccc(CN(CCc2ccc(F)cc2)CCc2ccccn2)cc1)c1cccc2ccccc12 | 27 | – |
| > 11 | 69 | – | C[C@@H](NC(=O)[C@H](CCCNC(=N)N)NC(=O)c1ccc(CN(CCc2ccc(F)cc2)CCc2cccnc2)cc1)c1cccc2ccccc12 | 11 | inactive |
| 10 | 20 | – | C[C@H](NC(=O)[C@H](CCCNC(=N)N)NC(=O)c1ccc(CN(CCc2ccncc2)Cc2ccc(F)cc2)cc1)c1cccc2ccccc12 | 44 | inactive |
| – | 26 | – | C[C@H](NC(=O)[C@H](CCCNC(=N)N)NC(=O)c1ccc(CN(CCc2ccc(F)cc2)Cc2ccncc2)cc1)c1cccc2ccccc12 | – | – |
| 13 | 60 | – | C[C@H](NC(=O)[C@H](CCCNC(=N)N)NC(=O)c1ccc(CN(CCc2cccnc2)Cc2ccc(F)cc2)cc1)c1cccc2ccccc12 | 65 | inactive |
| > 20 | 6 | – | C[C@@H](NC(=O)[C@H](CCCNC(=N)N)NC(=O)c1ccc(CN(Cc2ccc(F)cc2)Cc2cccnc2)cc1)c1cccc2ccccc12 | 37 | – |
| > 20 | 27 | – | C[C@H](NC(=O)[C@H](CCCNC(=N)N)NC(=O)c1ccc(CN(Cc2ccc(F)cc2)Cc2cccnc2)cc1)c1cccc2ccccc12 | 41 | – |
| – | 32 | – | C[C@H](NC(=O)[C@H](CCCNC(=N)N)NC(=O)c1ccc(CN(CCc2cccnc2)C(=O)c2ccc(F)cc2)cc1)c1cccc2ccccc12 | – | – |

Reference: ChEMBL document CHEMBL2029252, “Pharmacophore-based small molecule CXCR4 ligands” (Bioorg Med Chem Lett, 2012)
